Assay results reported in paper PMC9810080 (Biochemistry, 2022).
Residues, ends and D or L forms follow the SMILES beside them.

Assays:
[1] = target: Ca^2+-bound CaM (full-length calmodulin) (Homo sapiens, UniProt P0DP23); assay: ITC, peptide binding to full-length Ca2+-bound CaM; conditions: for K2: association constant, site 2; for K2 / ΔH1 / ΔH2: ITC two-site model, 27 °C, pH 7.0, 1 mM CaCl2; for ΔH1: higher-affinity exothermic site; for ΔH2: lower-affinity endothermic site
In short: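 Calorimetry at 27 °C used CNGB1 CaM-binding-domain peptides (DMSO-d6 stocks, quantified by UV–vis) and recombinant Ca2+-bound CaM, both exchanged into 20 mM Tris pH 7.0, 100 mM KCl, 1 mM CaCl2. Peptide at 50 μM in the cell was titrated with 0.5 mM CaM over 34 injections, and the isotherm was fitted to a two-site model. The apoCaM comparison used 20 mM Tris pH 8.0, 100 mM KCl, 2 mM EGTA with a one-site fit.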

[2] = target: Ca^2+-bound CaM N-lobe (residues 1–80) (Homo sapiens, UniProt P0DP23); assay: ITC, peptide binding to isolated CaM N-lobe; conditions: for ΔH1: ITC, isolated CaM N-lobe, 27 °C, pH 7.0, 1 mM CaCl2
In short: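 The isolated recombinant Ca2+-bound CaM N-lobe and CNGB1 peptides (DMSO-d6 stocks, UV–vis quantified) were buffer-exchanged into 20 mM Tris pH 7.0, 100 mM KCl, 1 mM CaCl2. At 27 °C, 50 μM peptide in the cell was titrated with 0.5 mM N-lobe over 34 injections. The CaM1 isotherm was fitted to a one-site model and the CaM2 isotherm to a two-site model.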

[3] = target: Ca^2+-bound CaM C-lobe (residues 80–149) (Homo sapiens, UniProt P0DP23); assay: ITC, peptide binding to isolated CaM C-lobe; conditions: for ΔH1: ITC one-site model, isolated CaM C-lobe, 27 °C, pH 7.0, 1 mM CaCl2; for fold decrease in binding affinity to CaM C-lobe caused by mutation: versus CaM2^WT, ITC
In short: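 Wild-type and point-mutant CNGB1 peptides (DMSO-d6 stocks, UV–vis quantified) and the recombinant Ca2+-bound CaM C-lobe fragment were exchanged into 20 mM Tris pH 7.0, 100 mM KCl, 1 mM CaCl2. At 27 °C, 50 μM peptide in the cell was titrated with 0.5 mM C-lobe over 34 injections. Isotherms were fitted to a one-site model.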

Ca^2+-free CaM (apoCaM) = Ca^2+-free CaM (apoCaM) (Homo sapiens, UniProt P0DP23); assay: ITC, peptide binding to Ca2+-free CaM; conditions: ITC one-site model; 27 °C; 20 mM Tris pH 8.0, 100 mM KCl, 2 mM EGTA
In short: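 Recombinant calmodulin (Ca²⁺-free) titrated into a synthetic CNGB1 CaM-binding-domain peptide (residues 1120–1147; dissolved in DMSO-d₆, quantified by UV–vis). Both were exchanged into 20 mM Tris pH 8.0, 100 mM KCl, 2 mM EGTA. Peptide was 50 μM in the cell and CaM was 0.5 mM in the syringe, over 34 injections at 27 °C. The isotherm was fit to a one-site model for ΔH.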

Row | SMILES | K2 [1] | ΔH1 [1] | ΔH2 [1] | ΔH1 [2] | ΔH1 [3] | fold decrease in binding affinity to CaM C-lobe caused by mutation [3] | also measured
1 | CC[C@H](C)[C@H](NC(=O)[C@H](CC(C)C)NC(=O)[C@H](CCCCN)NC(=O)[C@H](CCC(=O)O)NC(=O)[C@H](CCCCN)NC(=O)[C@@H](NC(=O)[C@H](CCCCN)NC(=O)[C@H](CCC(=O)O)NC(=O)[C@@H](NC(=O)[C@H](CCCNC(=N)N)NC(=O)[C@H](CCC(=O)O)NC(=O)[C@H](CCCCN)NC(=O)[C@H](Cc1ccccc1)NC(=O)[C@H](CC(C)C)NC(=O)[C@H](CCCCN)NC(=O)[C@@H](NC(=O)[C@H](CC(C)C)NC(=O)[C@H](CCC(=O)O)NC(=O)[C@H](CCC(N)=O)NC(=O)[C@H](CC(C)C)NC(=O)[C@H](CCCNC(=N)N)NC(=O)[C@H](CC(=O)O)NC(=O)[C@@H](N)CC(N)=O)C(C)C)[C@@H](C)O)C(C)C)C(=O)N[C@@H](CC(=O)O)C(=O)N1CCC[C@H]1C(=O)O [CaM1] (H-NDRLQELVKLFKERTEKVKEKLIDP-OH; N-terminus and C-terminus assumed) | 4.2 ± 0.5 × 10^3 M^−1 | -7.5 ± 0.2 kcal/mol | +40 ± 4 kcal/mol | -2.5 ± 0.2 kcal/mol |  |  | fold higher affinity for Ca^2+-bound CaM compared to apoCaM ([1]; comparison of NMR spectral changes and ITC): at least 100 fold; fold higher affinity for CaM N-lobe compared to CaM C-lobe ([2]; from ITC with isolated lobes): at least fivefold
2 | CC[C@H](C)[C@H](NC(=O)[C@H](CC(C)C)NC(=O)[C@H](CCCCN)NC(=O)[C@H](CCC(=O)O)NC(=O)[C@H](CCCCN)NC(=O)[C@@H](NC(=O)[C@H](CCCCN)NC(=O)[C@H](CCC(=O)O)NC(=O)[C@@H](NC(=O)[C@H](CCCNC(=N)N)NC(=O)[C@H](CCC(=O)O)NC(=O)[C@H](CCCCN)NC(=O)[C@H](CCC(=O)O)NC(=O)[C@H](CC(C)C)NC(=O)[C@H](CCCCN)NC(=O)[C@@H](NC(=O)[C@H](CC(C)C)NC(=O)[C@H](CCC(=O)O)NC(=O)[C@H](CCC(N)=O)NC(=O)[C@H](CC(C)C)NC(=O)[C@H](CCCNC(=N)N)NC(=O)[C@H](CC(=O)O)NC(=O)[C@@H](N)CC(N)=O)C(C)C)[C@@H](C)O)C(C)C)C(=O)N[C@@H](CC(=O)O)C(=O)N1CCC[C@H]1C(=O)O [CaM1^F575E] (H-NDRLQELVKLEKERTEKVKEKLIDP-OH; N-terminus and C-terminus assumed) |  |  |  | +0.7 ± 0.5 kcal/mol |  |  | 
3 | CC(C)C[C@H](NC(=O)[C@H](C)NC(=O)[C@H](C)NC(=O)[C@H](CC(C)C)NC(=O)[C@H](CCC(=O)O)NC(=O)[C@H](CCCCN)NC(=O)[C@H](CC(C)C)NC(=O)[C@H](CCCNC(=N)N)NC(=O)[C@H](C)NC(=O)[C@H](CCCNC(=N)N)NC(=O)[C@H](CC(C)C)NC(=O)[C@H](Cc1c[nH]cn1)NC(=O)[C@H](C)NC(=O)[C@H](CC(C)C)NC(=O)[C@H](CCCCN)NC(=O)CNC(=O)CNC(=O)[C@H](CCCCN)NC(=O)[C@H](C)NC(=O)CNC(=O)[C@H](CCCCN)NC(=O)CNC(=O)CN)C(=O)N[C@@H](CCC(=O)O)C(=O)N[C@@H](C)C(=O)N[C@@H](C)C(=O)N[C@@H](C)C(=O)N[C@@H](CCCCN)C(=O)O [CaM2] (H-GGKGAKGGKLAHLRARLKELAALEAAAK-OH; N-terminus and C-terminus assumed) | 2.9 ± 0.5 × 10^6 M^−1 | -4.5 ± 1.6 kcal/mol | +16 ± 2 kcal/mol |  | -2.0 ± 0.1 kcal/mol |  | binding stoichiometry at saturation (peptide:CaM) ([1]; biphasic ITC isotherm): two CaM2 molecules are bound to one molecule of CaM; ΔH (Ca^2+-free CaM (apoCaM)): +2.1 ± 0.4 kcal/mol
4 | CC(C)C[C@H](NC(=O)[C@H](C)NC(=O)[C@H](C)NC(=O)[C@H](CC(C)C)NC(=O)[C@H](CCC(=O)O)NC(=O)[C@H](CCCCN)NC(=O)[C@H](CC(C)C)NC(=O)[C@H](CCCNC(=N)N)NC(=O)[C@H](C)NC(=O)[C@H](CCCNC(=N)N)NC(=O)[C@H](CCC(=O)O)NC(=O)[C@H](Cc1c[nH]cn1)NC(=O)[C@H](C)NC(=O)[C@H](CC(C)C)NC(=O)[C@H](CCCCN)NC(=O)CNC(=O)CNC(=O)[C@H](CCCCN)NC(=O)[C@H](C)NC(=O)CNC(=O)[C@H](CCCCN)NC(=O)CNC(=O)CN)C(=O)N[C@@H](CCC(=O)O)C(=O)N[C@@H](C)C(=O)N[C@@H](C)C(=O)N[C@@H](C)C(=O)N[C@@H](CCCCN)C(=O)O [CaM2^L1132E] (H-GGKGAKGGKLAHERARLKELAALEAAAK-OH; N-terminus and C-terminus assumed) |  |  |  |  | +3.1 ± 0.5 kcal/mol | more than 500 fold | 
5 | CC(C)C[C@H](NC(=O)[C@H](C)NC(=O)[C@H](C)NC(=O)[C@H](CC(C)C)NC(=O)[C@H](CCC(=O)O)NC(=O)[C@H](CCCCN)NC(=O)[C@H](CCC(=O)O)NC(=O)[C@H](CCCNC(=N)N)NC(=O)[C@H](C)NC(=O)[C@H](CCCNC(=N)N)NC(=O)[C@H](CC(C)C)NC(=O)[C@H](Cc1c[nH]cn1)NC(=O)[C@H](C)NC(=O)[C@H](CC(C)C)NC(=O)[C@H](CCCCN)NC(=O)CNC(=O)CNC(=O)[C@H](CCCCN)NC(=O)[C@H](C)NC(=O)CNC(=O)[C@H](CCCCN)NC(=O)CNC(=O)CN)C(=O)N[C@@H](CCC(=O)O)C(=O)N[C@@H](C)C(=O)N[C@@H](C)C(=O)N[C@@H](C)C(=O)N[C@@H](CCCCN)C(=O)O [CaM2^L1136E] (H-GGKGAKGGKLAHLRAREKELAALEAAAK-OH; N-terminus and C-terminus assumed) |  |  |  |  | +2.6 ± 1.8 kcal/mol | more than 500 fold | 
